Legend:
[1] = tested on: Human immunodeficiency virus 1; test: Antiviral activity against HIV1 3B infected human MT4 cells assessed as drug level required for 95% inhibition in the presence of 10% fetal bovine serum; type: functional
In short: (§1)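 Spread assay: MT-4 human T-lymphoid cells in RPMI 1640 with either 10% FBS or 50% NHS; CIC95 taken as the concentration blocking >95% of virus spread. Wild-type virus H9IIIB or R8 as stated per line. Geometric mean of at least two determinations, individual values within 25% of the mean.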

[2] = tested on: Human immunodeficiency virus 1; test: Antiviral activity against HIV1 3B infected human MT4 cells assessed as drug level required for 95% inhibition in the presence of 50% normal human serum; type: functional; in short: as §1
[3] = Inhibition of HIV1 reverse transcriptase K103 mutant
[4] = tested on: Human immunodeficiency virus 1; test: Ratio of IC50 for HIV1 carrying reverse transcriptase Y188L mutant to IC50 for wild type HIV1 in the presence of 40% normal human serum; type: functional
[5] = tested on: Human immunodeficiency virus 1; test: Ratio of IC50 for HIV1 carrying reverse transcriptase G190A mutant to IC50 for wild type HIV1 in the presence of 40% normal human serum; type: functional
[6] = tested on: Human immunodeficiency virus 1; test: Ratio of IC50 for HIV1 carrying reverse transcriptase G190S mutant to IC50 for wild type HIV1 in the presence of 40% normal human serum; type: functional
[7] = tested on: Human immunodeficiency virus 1; test: Ratio of IC50 for HIV1 carrying reverse transcriptase K103N/V179E mutant to IC50 for wild type HIV1 in the presence of 40% normal human serum; type: functional
[8] = tested on: Human immunodeficiency virus 1; test: Ratio of IC50 for HIV1 carrying reverse transcriptase K103N/Y181C mutant to IC50 for wild type HIV1 in the presence of 40% normal human serum; type: functional
[9] = tested on: Human immunodeficiency virus 1; test: Ratio of IC50 for HIV1 carrying reverse transcriptase K103N/G190A mutant to IC50 for wild type HIV1 in the presence of 40% normal human serum; type: functional
[10] = tested on: Human immunodeficiency virus 1; test: Ratio of IC50 for HIV1 carrying reverse transcriptase Y181C/G190A mutant to IC50 for wild type HIV1 in the presence of 40% normal human serum; type: functional
[11] = tested on: Human immunodeficiency virus 1; test: Ratio of IC50 for HIV1 carrying reverse transcriptase K103N/P225H mutant to IC50 for wild type HIV1 in the presence of 40% normal human serum; type: functional
[12] = tested on: Human immunodeficiency virus 1; test: Ratio of IC50 for HIV1 carrying reverse transcriptase […]/G190A mutant to IC50 for wild type HIV1 in the presence of 40% normal human serum; type: functional
[13] = tested on: Human immunodeficiency virus 1; test: Antiviral activity against HIV1 carrying reverse transcriptase […]/G190A mutant infected human MT4 cells in the presence of 40 percent normal human serum; type: functional
In short: (§2)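 Phenotypic recombinant-virus assay (Phenoscreen, Monogram Bioscience), run with 40% normal human serum present. IC50 is the compound concentration in cell culture that inhibits viral replication by 50%.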

[14] = tested on: Human immunodeficiency virus 1; test: Ratio of IC50 for HIV1 carrying reverse transcriptase […]/ Y181C/G190A mutant to IC50 for wild type HIV1 in the presence of 40% normal human serum; type: functional
[15] = tested on: Human immunodeficiency virus 1; test: Ratio of IC50 for HIV1 carrying reverse transcriptase V106A/G190A/F227L mutant to IC50 for wild type HIV1 in the presence of 40% normal human serum; type: functional
[16] = Half life in Sprague-Dawley rat at 10 mg/kg, po and 2 mg/kg, iv; type: ADME, organism-based; conditions: in vivo
[17] = Oral bioavailability in Beagle dog at 1 mg/kg; type: ADME, organism-based, Canis lupus familiaris; conditions: in vivo
In short: (§3)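 Beagle dogs (n = 2) dosed singly, po 1 mg/kg and iv 0.5 mg/kg; iv cassette co-administered with other analogues at 0.125 mg/kg. Interanimal variability below 20%.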

[18] = Volume of distribution in Beagle dog at 1 mg/kg, po and 0.5 mg/kg, iv; type: ADME, organism-based, Canis lupus familiaris; conditions: in vivo, read-out: Vdss; in short: as §3
[19] = Half life in Beagle dog at 1 mg/kg, po and 0.5 mg/kg, iv; type: ADME, organism-based, Canis lupus familiaris; conditions: in vivo; in short: as §3
[20] = tested on: Rattus norvegicus; test: Hepatic clearance in Sprague-Dawley rat at 10 mg/kg, po and 2 mg/kg, iv; type: ADME, organism-based, Liver; conditions: in vivo
[21] = Activity of CYP3A4 in rat liver microsomes assessed as oxidation of tetrahydroquinoline ring; type: ADME, Microsome
[22] = Activity of CYP3A4 in rat hepatocytes assessed as oxidation of tetrahydroquinoline ring; type: ADME, cell-based, Hepatocyte
[23] = Activity of CYP3A4 in rat bile assessed as oxidation of tetrahydroquinoline ring; type: ADME
[24] = Activity of CYP3A4 in rat plasma assessed as oxidation of tetrahydroquinoline ring; type: ADME, cell-free
[25] = tested on: Human immunodeficiency virus 1; test: Antiviral activity against HIV1 carrying reverse transcriptase K103N/V179E mutant infected human MT4 cells by phenoscreen assay in the presence of 40 percent normal human serum; type: functional, organism-based; conditions: Human immunodeficiency virus 1, MT4; in short: as §2
[26] = tested on: Human immunodeficiency virus 1; test: Antiviral activity against HIV1 R8 infected human MT4 cells assessed as drug level required for 95% inhibition in the presence of 10% fetal bovine serum; type: functional; in short: as §1
[27] = tested on: Human immunodeficiency virus 1; test: Antiviral activity against HIV1 R8 infected human MT4 cells assessed as drug level required for 95% inhibition in the presence of 50% normal human serum; type: functional; in short: as §1
[28] = tested on: Human immunodeficiency virus 1; test: Antiviral activity against HIV1 infected human MT4 cells by phenoscreen assay in the presence of 40 percent normal human serum; type: functional, organism-based; conditions: Human immunodeficiency virus 1, MT4
[29] = tested on: Human immunodeficiency virus 1; test: Antiviral activity against HIV1 carrying reverse transcriptase […] mutant infected human MT4 cells by phenoscreen assay in the presence of 40 percent normal human serum; type: functional, organism-based; conditions: Human immunodeficiency virus 1, MT4; in short: as §2
[30] = tested on: Human immunodeficiency virus 1; test: Antiviral activity against HIV1 carrying reverse transcriptase K103N mutant infected human MT4 cells by phenoscreen assay in the presence of 40 percent normal human serum; type: functional, organism-based; conditions: Human immunodeficiency virus 1, MT4; in short: as §2
[31] = tested on: Human immunodeficiency virus 1; test: Antiviral activity against HIV1 carrying reverse transcriptase Y181C mutant infected human MT4 cells by phenoscreen assay in the presence of 40 percent normal human serum; type: functional, organism-based; conditions: Human immunodeficiency virus 1, MT4; in short: as §2
[32] = tested on: Human immunodeficiency virus 1; test: Antiviral activity against HIV1 carrying reverse transcriptase Y188L mutant infected human MT4 cells by phenoscreen assay in the presence of 40 percent normal human serum; type: functional, organism-based; conditions: Human immunodeficiency virus 1, MT4; in short: as §2
[33] = tested on: Human immunodeficiency virus 1; test: Antiviral activity against HIV1 carrying reverse transcriptase K103N/Y181C mutant infected human MT4 cells by phenoscreen assay in the presence of 40 percent normal human serum; type: functional, organism-based; conditions: Human immunodeficiency virus 1, MT4; in short: as §2
[34] = tested on: Human immunodeficiency virus 1; test: Antiviral activity against HIV1 carrying reverse transcriptase K103N/G190A mutant infected human MT4 cells by phenoscreen assay in the presence of 40 percent normal human serum; type: functional, organism-based; conditions: Human immunodeficiency virus 1, MT4; in short: as §2
[35] = tested on: Human immunodeficiency virus 1; test: Antiviral activity against HIV1 carrying reverse transcriptase Y181C/G190A mutant infected human MT4 cells by phenoscreen assay in the presence of 40 percent normal human serum; type: functional, organism-based; conditions: Human immunodeficiency virus 1, MT4; in short: as §2
[36] = tested on: Human immunodeficiency virus 1; test: Antiviral activity against HIV1 carrying reverse transcriptase K103N/P225H mutant infected human MT4 cells by phenoscreen assay in the presence of 40 percent normal human serum; type: functional, organism-based; conditions: Human immunodeficiency virus 1, MT4; in short: as §2
[37] = tested on: Human immunodeficiency virus 1; test: Antiviral activity against HIV1 carrying reverse transcriptase K103N/ Y181C/G190A mutant infected human MT4 cells by phenoscreen assay in the presence of 40 percent normal human serum; type: functional, organism-based; conditions: Human immunodeficiency virus 1, MT4; in short: as §2
[38] = tested on: Human immunodeficiency virus 1; test: Antiviral activity against HIV1 carrying reverse transcriptase V106A/G190A/F227L mutant infected human MT4 cells by phenoscreen assay in the presence of 40 percent normal human serum; type: functional, organism-based; conditions: Human immunodeficiency virus 1, MT4; in short: as §2
[39] = tested on: Human immunodeficiency virus 1; test: Ratio of IC50 for HIV1 carrying reverse transcriptase […] mutant to IC50 for wild type HIV1 in the presence of 40% normal human serum; type: functional
[40] = tested on: Human immunodeficiency virus 1; test: Ratio of IC50 for HIV1 carrying reverse transcriptase K103N mutant to IC50 for wild type HIV1 in the presence of 40% normal human serum; type: functional
[41] = tested on: Human immunodeficiency virus 1; test: Ratio of IC50 for HIV1 carrying reverse transcriptase Y181C mutant to IC50 for wild type HIV1 in the presence of 40% normal human serum; type: functional
[42] = tested on: Human immunodeficiency virus 1; test: Antiviral activity against HIV1 carrying reverse transcriptase G190A mutant infected human MT4 cells by phenoscreen assay in the presence of 40 percent normal human serum; conditions: Human immunodeficiency virus 1, MT4
[43] = tested on: Human immunodeficiency virus 1; test: Antiviral activity against HIV1 carrying reverse transcriptase G190S mutant infected human MT4 cells by phenoscreen assay in the presence of 40 percent normal human serum; conditions: Human immunodeficiency virus 1, MT4
[44] = tested on: Human immunodeficiency virus 1; test: Antiviral activity against HIV1 carrying reverse transcriptase K101E/G190A mutant infected human MT4 cells by phenoscreen assay in the presence of 40 percent normal human serum; conditions: Human immunodeficiency virus 1, MT4
[45] = tested on: Human immunodeficiency virus 1; test: Antiviral activity against HIV1 carrying reverse transcriptase K101E/ Y181C/G190A mutant infected human MT4 cells by phenoscreen assay in the presence of 40 percent normal human serum; conditions: Human immunodeficiency virus 1, MT4
[46] = tested on: Canis familiaris; test: Hepatic clearance in Beagle dog at 1 mg/kg, po and 0.5 mg/kg, iv; type: ADME, organism-based, Canis lupus familiaris, Liver; conditions: in vivo; in short: as §3
[47] = tested on: Rattus norvegicus; test: Hepatic clearance in rat at 10 mg/kg, po and 2 mg/kg, iv; conditions: in vivo

NS(=O)(=O)c1ccc(NC(=O)CSC(=O)N2CCCc3cccc(Cl)c32)c(Cl)c1
ID95 [1]: 23 nM | ID95 [2]: 47 nM | IC50 [3]: 4 nM

NS(=O)(=O)c1ccc(NC(=O)CSC(=O)N2CCCc3cc(Cl)cc(Cl)c32)c(Cl)c1
fold change (FC) [4]: >833 | fold change (FC) [5]: 10.1 | fold change (FC) [6]: 51.6 | fold change (FC) [7]: 1.8 | fold change (FC) [8]: 53.5 | fold change (FC) [9]: 6.8 | fold change (FC) [10]: 272.5 | fold change (FC) [11]: 2.7 | fold change (FC) [12]: 94.3 | fold change (FC) [13]: 94.3 | fold change (FC) [14]: >833 | fold change (FC) [15]: >833 | half-life [16]: 24 min | bioavailability [17]: 30% | Vd [18]: 5 L/kg | half-life [19]: 294 min | CL [20]: 109 mL/min/kg | Activity [21]: Active | Activity [22]: Active | Activity [23]: Active | Activity [24]: Active | IC50 [25]: 2.2 nM | ID95 [1]: 13 nM | ID95 [2]: 40 nM | Activity [26]: 18 nM | Activity [27]: 33 nM | IC50 [28]: 1.2 nM | IC50 [29]: 5.5 nM | IC50 [30]: 0.9 nM | IC50 [31]: 16.8 nM | IC50 [32]: > 1000 nM | IC50 [33]: 64.2 nM | IC50 [34]: 8.2 nM | IC50 [35]: 327 nM | IC50 [36]: 3.2 nM | IC50 [37]: > 1000 nM | IC50 [38]: > 1000 nM | fold change (FC) [39]: 4.6 | fold change (FC) [40]: 0.8 | fold change (FC) [41]: 14 | IC50 [42]: 12.1 nM | IC50 [43]: 61.9 nM | IC50 [44]: 113 nM | IC50 [45]: > 1000 nM

NS(=O)(=O)c1ccc(NC(=O)C2CC2C(=O)N2CCCc3cc(Cl)cc(Cl)c32)c(Cl)c1 (single isomer, unassigned; 16)
half-life [16]: 30 min | half-life [19]: 78 min | CL [46]: 14 mL/min/kg | Activity [1]: 176 nM | Activity [2]: 304 nM | IC50 [3]: 18 nM | CL [47]: 22 mL/min/kg

NS(=O)(=O)c1ccc(NC(=O)C2CC2C(=O)N2CCCc3cc(Cl)cc(Cl)c32)c(Cl)c1 (single isomer, unassigned; 17)
Activity [1]: 922 nM | Activity [2]: 922 nM | IC50 [3]: 430 nM
